# The list is not random: actives were taken first. Their share in the collection is about 2.4%.
# S100A4 inh HTS = inhibitors of human S100A4 binding to myosin IIA peptide; S100A4/TAMRA-MyoIIA peptide fluorescence polarization; 360,000 tested, 0.14% active; inhibition, % at 10.7 µM; AID 652163; P26447;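 active means mean inhibition of at least 70% across replicates, with every replicate also reaching that level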
# Target sequence (P26447 whole entry, looked up): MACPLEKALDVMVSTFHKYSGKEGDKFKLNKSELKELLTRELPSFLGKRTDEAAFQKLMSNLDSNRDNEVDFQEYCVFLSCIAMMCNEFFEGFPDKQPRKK
#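 incubation = readout 5 min after mixing, signal stable up to 60 min | system = S100A4 monomer protein | buffer or medium = HEPES pH 7.2 with CaCl2, KCl, NaCl, DTT, Triton | benchmarks = neutral control DMSO, positive control TFP | also added = fluorescent myosin IIA peptide, 5 nM | compound dosing = one concentration per compound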
# rRNA inh HTS = inhibits bacterial ribosomal RNA function over humanized ribosomes; GFP signal change (wild-type ribosome), % (test concentration not listed); E. coli WT GFP vs humanized-ribosome RFP mutants, fluorescence, 24 h; active compounds read low; DMSO median 0, no signal -100; 350,000 tested, 1.6% active; AID 720706;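 active means significant combined selectivity score with lowered wild-type GFP, culture density cut under 30%, mutant RFP and density less affected; inactive means any of these conditions unmet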
# ERAP1 HTS inh = inhibitors of human ERAP1 aminopeptidase; Q9NZ08; recombinant ERAP1, Leu-AMC fluorescence, 60 min; inhibition, % at 10.7 µM; 340,000 tested, 0.15% active; AID 652197;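 active means mean replicate inhibition of at least 30%, or all replicates individually reaching that 30% level; inactive means mean below 30% and not every replicate reaching it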
# Casp6 inh = inhibitors of human caspase-6. P55212. purified caspase-6, Z-VEID-R110 cleavage fluorescence. 350,000 tested, 0.53% active. inhibition, % at 12.5 µM;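 active means mean inhibition across replicates at least about 35%, with every replicate also reaching that limit, limit read from the data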
# Target sequence (P55212 24-179 limits assumed): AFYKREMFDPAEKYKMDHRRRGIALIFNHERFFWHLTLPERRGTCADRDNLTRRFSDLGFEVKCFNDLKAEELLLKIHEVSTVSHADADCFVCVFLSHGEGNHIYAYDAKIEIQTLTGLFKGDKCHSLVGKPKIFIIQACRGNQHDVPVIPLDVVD
# Target sequence (P55212 194-293 limits assumed): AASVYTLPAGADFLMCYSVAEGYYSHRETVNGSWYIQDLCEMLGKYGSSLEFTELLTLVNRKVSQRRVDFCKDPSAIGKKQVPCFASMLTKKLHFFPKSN
# PGC1a acetyl inh = modulators of PGC1a acetylation; U2OS PGC1a acetylation, AlphaScreen anti-acetyl-lysine; with virally co-expressed GCN5 acetyltransferase; inhibition, % at 15.6 µM; 350,000 tested, 0.17% active; AID 651687;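 active means every replicate shows inhibition of at least 40%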
# ARNT TACC3 PPI = ARNT/TACC3 interaction disruption; 390,000 tested, 0.66% active; AlphaScreen His-ARNT PAS-B/GST-TACC3 binding, luminescence; TACC3 fragment carries E629A point mutation; Q9Y6A5; inhibition, % at 9.99 µM;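 active means mean inhibition of replicates at least 50% and at least half of replicates each reaching 50%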
# Numbers stand for hits; – = inactive; · = not tested or not shown.
SMILES,S100A4 inh HTS,rRNA inh HTS,ERAP1 HTS inh,Casp6 inh,PGC1a acetyl inh,ARNT TACC3 PPI
COCC(=O)N(C)C[C@@H]1Oc2ncc(C#CC3(O)CCCC3)cc2C(=O)N([C@H](C)CO)C[C@H]1C,–,–,–,–,–,–
N#Cc1c(-c2ccccc2Cl)c2c([nH]c1=O)-c1ccccc1OC2,–,-24,–,–,–,–
O=C([C@H]1[C@H](CO)[C@H]2Cn3c(cccc3=O)[C@H]2N1Cc1ccccn1)N1CCC(Cc2ccccc2)CC1,–,–,–,40.8,·,·
CNC(=O)c1ccccc1NC(=O)C1CC(=O)N(C(C)C)C1 (stereo not drawn),–,–,–,66,·,–
O=C(O)c1ccc(C(=O)Nc2ccc(F)cc2)cc1,–,–,–,–,·,–
Cc1cccc(NC(=O)c2ccc([N+](=O)[O-])o2)c1C,–,–,–,–,–,–
COc1ccc(-c2nc3ccc(Br)cn3c2Cc2cccc(Cl)c2)cc1OC,–,-27.2,·,–,–,·
CCn1c(=O)c([N+](=O)[O-])c(N2CCSCC2)c2ccccc21,–,-34,–,–,–,–
CC(C)[C@H](NC(=O)[C@H](CCCN=C(N)N)NC(=O)NC(Cc1ccccc1)C(=O)O)C(=O)NC(C=O)CCCN=C(N)N (stereo partly drawn),–,·,35.4,–,–,–
O=C(C[C@H]1C=C[C@H](NC(=O)c2ccc(F)cc2)[C@H](CO)O1)NCc1ccncn1,116,–,–,–,–,·
O=C(NNC(=O)c1cc(-c2ccccc2)nc2ccccc12)c1csc(N2CCOCC2)n1,–,-37.2,–,–,·,–
CCC(Cc1ccccc1)NC(=O)/C=C/c1ccco1 (stereo not drawn),–,–,–,–,–,–
NC1=C(Br)C(=O)c2ccccc2C1=O,–,·,–,75,–,–
COC(=O)COc1c(/C=C\c2nc(O)c([N+](=O)[O-])c(=O)[nH]2)cccc1OC,–,–,–,–,55,–
CC(C)CC(=O)/C(=C\c1ccc(Cl)cc1Cl)n1cncn1,·,·,·,·,60,–
O=C(Nc1ccccc1)N[C@H]1CC[C@H](CCn2cc(-c3ccccc3F)nn2)O[C@@H]1CO,–,–,–,–,·,·
CN1C(=O)c2cc(NC(=O)c3cccc(F)c3)ccc2OC[C@H]2O[C@@H](CC(=O)NC3CCC3)CC[C@H]21,·,–,·,·,–,–
Cc1cc2c(cc1S(=O)(=O)N1CCN(c3ccccc3)CC1)OCC(=O)N2,–,–,–,–,·,–
C[C@@H]1CN([C@@H](C)CO)C(=O)c2cc(C#C[C@@H](C)O)cnc2O[C@@H]1CN(C)Cc1ccccn1,–,–,–,–,–,–
C[C@@H]1CCCCO[C@H](CN(C)C(=O)Nc2ccc(C(F)(F)F)cc2)[C@H](C)CN([C@@H](C)CO)C(=O)c2cc(NC(=O)c3ccncc3)ccc2O1,–,–,–,–,–,–
COC(=O)N/N=C/c1ccc(-c2cccc(Cl)c2)o1,·,·,·,·,·,–
COc1ccc2c3c([nH]c2c1)[C@@H](CO)N(C(=O)CN(C)C)CC31CCN(Cc2ccccc2)CC1,·,–,·,·,·,·
O=C(C1CCCCC1)N1CC[C@@H]2[C@@H](CO)Nc3ccc(Br)cc3[C@@H]21,–,–,–,–,–,–
O=[N+]([O-])c1ccc(N/N=C/c2ccccc2O)cc1,–,-19,–,–,·,–
Cc1cccc(Nc2c(F)c(F)c(F)c(F)c2C(=O)O)c1,–,-30,–,–,–,–
SMILES,S100A4 inh HTS,rRNA inh HTS,ERAP1 HTS inh,Casp6 inh,PGC1a acetyl inh,ARNT TACC3 PPI
C[C@@H]1CN([C@H](C)CO)C(=O)c2cc(C3=CCCC3)cnc2O[C@@H]1CN(C)Cc1ccc(F)cc1,105,–,–,–,·,–
COc1ccc(CCNC(=S)N2CCC(C(=O)c3ccc(F)cc3)CC2)cc1OC,–,–,–,–,–,–
Cc1ccc(S(=O)(=O)NC2c3cccc4cccc(c34)C2Sc2nc(C)cc(C)n2)cc1 (stereo not drawn),·,·,·,·,–,–
O=C(C[C@@H]1C=C[C@@H](NC(=O)c2ccc(F)cc2)[C@@H](CO)O1)NCc1ccncn1,–,–,–,87,–,–
CS(=O)(=O)N1CC2(C1)[C@@H](c1ccccc1)[C@H](CO)N2Cc1ccccn1,–,–,–,–,–,·
CO[C@H]1CN(C)C(=O)c2cc(NC(=O)C3CCC3)ccc2OC[C@@H](C)N(Cc2ccncc2)C[C@H]1C,–,–,–,–,–,–
O=C(Nc1cscc1S(=O)(=O)c1ccccc1)c1ccccc1Cl,–,-21.8,·,–,–,–
O=C(O)c1ccccc1-c1ccccc1C(=O)Nc1ccc2c(c1)[nH]c(=O)c1ccccc12,–,–,–,–,–,47
CC(C)(C)c1ccc(-n2nc(C(N)=O)c(O)cc2=O)cc1,–,–,–,–,–,·
NC(=O)c1cc(C(=O)c2ccc(Cl)cc2)c[nH]1,–,-23.5,–,–,–,–
CC(C)NC(=O)Nc1cccc2c1O[C@H](CN(C)C(=O)NC(C)C)[C@@H](C)CN([C@@H](C)CO)C2=O,–,–,–,–,–,–
C[C@@H]1CN([C@@H](C)CO)C(=O)c2cc(NS(=O)(=O)c3cn(C)cn3)ccc2O[C@@H](C)CCCCO[C@@H]1CN(C)C(=O)Nc1ccc(F)cc1,–,–,–,–,–,–
CCN1CCN(c2ncc(C(=O)Nc3cc(Cl)ccc3OC)c3ccccc23)CC1,·,·,·,·,93,·
COc1cccc(S(=O)(=O)N[C@H]2CC[C@H](CC(=O)NCc3ccc(F)cc3)O[C@@H]2CO)c1,–,–,–,–,55.3,–
Cc1c(N/N=C(\C#N)C(=O)c2ccccc2)c(=O)n(-c2ccccc2)n1C,–,·,–,–,–,67.0
O=C(O)CC(C(=O)O)N1C(=O)/C(=C/c2ccc(-c3nc4ccccc4s3)o2)SC1=S (stereo not drawn),·,·,·,·,–,–
c1ccc(CNc2ncnc3c2cnn3-c2ccccc2)cc1,·,·,·,·,·,–
O=S1(=O)c2ccc(Br)cc2OC2CCCN1C2 (stereo not drawn),–,–,–,–,·,·
O=C(Nc1cc(C(F)(F)F)ccc1N1CCOCC1)c1ccncc1,–,–,–,–,–,–
COc1ccc(NC(=S)N(CCN2CCOCC2)Cc2cc3cc4c(cc3[nH]c2=O)OCCO4)cc1,–,–,–,38,·,–
Cc1cc(N2CCCCC2)ccc1[N+](=O)[O-],–,-42.8,–,–,·,–
Cc1ccc(/C=C2\C(=N)N3N=C(CC(=O)N4CCOCC4)SC3=NC2=O)o1,–,–,–,38,·,–
CN(C)C(=O)C[C@@H]1C[C@H]2c3cc(NC(=O)Nc4ccccc4)ccc3O[C@H]2[C@@H](CO)O1,·,–,·,·,–,–
CCN1/C(=C/c2ccc3cc(C)ccc3[n+]2CC)Sc2cc(C)c(C)cc21,–,–,33,–,–,–
CCN=c1scc(C)n1/N=C/c1ccc(O)c(O)c1O,·,·,·,·,–,79.5
COCC(=O)Nc1ccc2c(c1)OC[C@@H](C)N(CC1CCCCC1)C[C@@H](C)[C@@H](OC)CN(C)C2=O,·,–,·,·,·,·
CCCC#Cc1ccc([C@H]2[C@@H](CO)N(C(=O)NC(C)C)[C@H]2CNC(C)=O)cc1,–,–,–,–,·,·

# Screening results: PubChem, Broad Institute
